The record followed here is ChEMBL document CHEMBL4368933, “Structure-activity relationship of leucyladenylate sulfamate analogues as leucyl-tRNA synthetase (LRS)-targeting inhibitors of Mammalian target of rapamycin complex 1 (mTORC1)” (Bioorg Med Chem, 2019).

One may read the IC50 as the midpoint of a concentration-inhibition curve. Read a low IC50 as greater potency in that assay.

For experiment [1], the target named is Leucine--tRNA ligase, cytoplasmic (Homo sapiens) (UniProt Q9P2J5). In words: Inhibition of Leucyl-tRNA synthetase-mediated mTORC1 signaling activation in human HEK293 cells assessed as reduction in leucine-induced S6K phosphorylation at 200 uM preincubated for 50 mins followed by leucine-stimulation and measured after 10 mins by Western blot analysis. The format is cell-based. The method in brief: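 HEK293 cells pretreated with test agent at a fixed 200 µM, alongside rapamycin (100 nM) and leucinol (800 µM) as references. mTORC1 then activated by adding leucine for 10 min. S6K phosphorylation read by Western blot.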
Leucine--tRNA ligase, cytoplasmic (Homo sapiens), sequence (Q9P2J5 whole entry, looked up): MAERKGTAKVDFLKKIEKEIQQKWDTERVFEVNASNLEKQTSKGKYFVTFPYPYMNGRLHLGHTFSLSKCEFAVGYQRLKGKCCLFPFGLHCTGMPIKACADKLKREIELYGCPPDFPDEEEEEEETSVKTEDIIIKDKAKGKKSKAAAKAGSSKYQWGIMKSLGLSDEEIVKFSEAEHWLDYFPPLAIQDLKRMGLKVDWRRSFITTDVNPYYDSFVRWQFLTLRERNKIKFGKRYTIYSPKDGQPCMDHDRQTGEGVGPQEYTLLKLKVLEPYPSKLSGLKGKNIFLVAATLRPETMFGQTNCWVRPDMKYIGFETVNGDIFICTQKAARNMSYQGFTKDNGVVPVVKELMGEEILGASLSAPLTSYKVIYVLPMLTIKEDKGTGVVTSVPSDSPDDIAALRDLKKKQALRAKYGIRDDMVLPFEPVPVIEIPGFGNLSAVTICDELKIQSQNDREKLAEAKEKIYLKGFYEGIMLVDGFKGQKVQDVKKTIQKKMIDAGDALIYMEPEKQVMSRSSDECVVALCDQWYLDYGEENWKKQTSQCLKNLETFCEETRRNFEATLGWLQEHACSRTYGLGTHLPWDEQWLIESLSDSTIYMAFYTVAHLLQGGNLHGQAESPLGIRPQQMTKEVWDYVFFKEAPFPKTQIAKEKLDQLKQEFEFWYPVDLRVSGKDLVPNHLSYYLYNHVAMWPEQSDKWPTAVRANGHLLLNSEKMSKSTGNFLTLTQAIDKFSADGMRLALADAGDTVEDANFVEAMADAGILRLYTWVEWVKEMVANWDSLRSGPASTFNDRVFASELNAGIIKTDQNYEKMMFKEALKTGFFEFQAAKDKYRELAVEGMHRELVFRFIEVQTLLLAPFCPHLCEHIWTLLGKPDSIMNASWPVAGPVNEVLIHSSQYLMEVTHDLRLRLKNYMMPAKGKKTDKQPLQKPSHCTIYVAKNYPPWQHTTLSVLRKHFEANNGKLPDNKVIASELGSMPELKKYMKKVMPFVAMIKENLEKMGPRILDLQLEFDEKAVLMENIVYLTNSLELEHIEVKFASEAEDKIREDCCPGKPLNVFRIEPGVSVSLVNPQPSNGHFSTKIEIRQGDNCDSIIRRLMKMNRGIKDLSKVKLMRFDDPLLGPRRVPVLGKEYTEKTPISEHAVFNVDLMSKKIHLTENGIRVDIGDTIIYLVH
(A western blot detects proteins with antibodies after separation by electrophoresis.)

Another experiment concerns SK-HEP1. Briefly: Antiproliferative activity against human SKHEP1 cells after 72 hrs by SRB assay. The format is functional, cell-based. Particulars: SK-HEP1, 72 h. The procedure, abridged: (§1)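 Colorimetric growth assay with IC50 values derived; etoposide as positive control. Cell lines: A549 (lung cancer), HCT116 (colon cancer), MDA-MB-231 (breast cancer), SK-Hep-1 (liver cancer), SNU638 (stomach cancer), MRC5 (normal lung […]).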

In the next experiment the test system is MDA-MB-231. Briefly: Antiproliferative activity against human MDA-MB-231 cells after 72 hrs by SRB assay. Type of experiment: functional, cell-based. Particulars: MDA-MB-231, 72 h. The method in brief:
as §1
(The SRB assay estimates cell density from bound dye.)

In a further experiment the test system is MRC5. In words: Antiproliferative activity against human MRC5 cells after 72 hrs by SRB assay. The format is cell-based. To be noted: MRC5, 72 h. The procedure, abridged: as §1
The test system of a further experiment is SNU-638. In words: Antiproliferative activity against human SNU638 cells after 72 hrs by SRB assay. The format is functional, cell-based. To be noted: SNU-638, 72 h. The procedure, abridged: as §1
The subject of the next experiment is HCT-116. Briefly: Antiproliferative activity against human HCT116 cells after 72 hrs by SRB assay. The format is functional, cell-based. To be noted: HCT-116, 72 h. The method in brief: as §1
The next experiment has as its system A549. Briefly: Antiproliferative activity against human A549 cells after 72 hrs by SRB assay. Particulars: A549, 72 h. Type of experiment: functional, cell-based. The method in brief:
as §1

Another experiment addresses mTORC2 (Homo sapiens) (UniProt P42345+Q6R327+Q9BVC4+Q9BPZ7). Briefly: Inhibition of mTORC2 signaling in human HEK293 cells assessed as reduction in leucine-induced AKT phosphorylation at 200 uM preincubated for 50 mins followed by leucine-stimulation and measured after 10 mins by Western blot analysis. The format is cell-based.

The source made the active and inactive calls. No cut-off for these calls is given here. Bounds are passed on as bounds.

Regarding `CC(C)c1cc(C(=O)NS(=O)(=O)OC[C@H]2O[C@@H](n3cnc4c(N)nc(I)nc43)[C@H](O)[C@@H]2O)n(C)n1`, the inhibition result in experiment [1] is “Active”.

For the compound `CC(C)[C@H](O)[C@@H](O)C(=O)NS(=O)(=O)OC[C@H]1O[C@@H](n2cnc3c(N)ncnc32)C[C@@H]1O`, the inhibition result in experiment [1] was “inactive”.

For the compound `CC(C)(C)c1cc(C(=O)NS(=O)(=O)OC[C@H]2O[C@@H](n3cnc4c(N)ncnc43)[C@H](O)[C@@H]2O)[nH]n1`, in experiment [1], the inhibition entry was “Active”.

With `CC(C)c1cc(C(=O)NS(=O)(=O)OC[C@H]2O[C@@H](n3cnc4c(N)ncnc43)[C@H](O)[C@@H]2O)[nH]n1`, the inhibition entry in experiment [1] was “inactive”.

On to `CC(C)C[C@H](N)C(=O)NS(=O)(=O)OC[C@H]1O[C@@H](n2cnc3c(N)ncnc32)[C@H](O)[C@@H]1N`, for which the inhibition result in experiment [1] was “inactive”.

For `CC(C)[C@@H](O)[C@H](O)C(=O)NS(=O)(=O)OC[C@H]1O[C@@H](n2cnc3c(N)ncnc32)[C@@H](O)[C@@H]1O`, the inhibition result in experiment [1] was “inactive”.

`CC(C)c1cc(C(=O)NS(=O)(=O)OC[C@H]2O[C@@H](n3cnc4c(N)ncnc43)[C@H](O)[C@@H]2O)n(C)n1`: the inhibition entry in experiment [1] is “Active”.

With `CO[C@H](C(=O)NS(=O)(=O)OC[C@H]1O[C@@H](n2cnc3c(N)nc(Cl)nc32)[C@H](O)[C@@H]1O)[C@H](OC)C(C)C`, the IC50 with SK-HEP1, in the experiment with MDA-MB-231, in the experiment on MRC5, in the experiment with SNU-638, in the experiment with HCT-116 and in the experiment on A549 was over 20 µM in each case. In experiment [1], the inhibition entry was “Active”.

With `Nc1ncnc2c1ncn2[C@@H]1O[C@H](COS(=O)(=O)NC(=O)[C@@H](O)[C@H](O)C2CC2)[C@H]2NC(=O)O[C@H]21`, in experiment [1], the inhibition entry is “Active”.

As to `CNc1ncnc2c1ncn2[C@@H]1O[C@H](COS(=O)(=O)NC(=O)[C@H](CC(C)C)OC)[C@@H](O)[C@H]1O`, the inhibition entry at mTORC2 (Homo sapiens) is “Active”. Besides, the inhibition entry in experiment [1] is “inactive”.

Take `CC(C)C[C@H](O)C(=O)NS(=O)(=O)OC[C@H]1O[C@@H](n2cnc3c(N)nc(I)nc32)[C@H](O)[C@@H]1O`: the inhibition entry in experiment [1] is “Active”.

In the case of `CC(C)C[C@H](O)C(=O)NS(=O)(=O)OC[C@H]1O[C@@H](n2cnc3c(N)ncnc32)[C@@H](O)[C@@H]1O`, the inhibition result in experiment [1] was “Active”.

Take `Nc1ncnc2c1ncn2[C@@H]1O[C@H](COS(=O)(=O)NC(=O)[C@@H](O)[C@H](O)C2CC2)[C@@H](O)[C@H]1O`: the inhibition result in experiment [1] was “inactive”.

As for `CC(C)C[C@@H](O)C(=O)NS(=O)(=O)OC[C@H]1O[C@@H](n2cnc3c(N)ncnc32)[C@H](O)[C@@H]1O`, the inhibition entry in experiment [1] was “Active”.

In the case of `CNc1ncnc2c1ncn2[C@@H]1O[C@H](COS(=O)(=O)NC(=O)[C@@H](Cl)CC(C)C)[C@@H](O)[C@H]1O`, the inhibition entry in experiment [1] was “inactive”.

Regarding `Nc1ncnc2c1ncn2[C@@H]1O[C@H](COS(=O)(=O)NC(=O)c2cc(C3CC3)n[nH]2)[C@@H](O)[C@H]1O`, the inhibition entry in experiment [1] is “inactive”.

In the case of `COc1cc([C@@H]2c3cc4c(cc3[C@@H](O[C@@H]3O[C@@H]5CO[C@@H](C)O[C@H]5[C@H](O)[C@H]3O)[C@H]3COC(=O)[C@H]23)OCO4)cc(OC)c1O` [ETOPOSIDE], the IC50 was 0.41 µM with SK-HEP1; 3.38 µM in the experiment on MDA-MB-231; 12.7 µM in the experiment with MRC5; 0.34 µM with SNU-638; 1.22 µM with HCT-116; 0.47 µM with A549.

For `CC(C)c1cc(C(=O)NS(=O)(=O)OC[C@H]2O[C@@H](n3cnc4c(N)nc(I)nc43)[C@H](O)[C@@H]2O)[nH]n1`, in experiment [1], the inhibition result was “inactive”.

For `O=C(NS(=O)(=O)OC[C@H]1O[C@@H](n2cnc3c(=O)[nH]cnc32)[C@H](O)[C@@H]1O)[C@@H](O)[C@H](O)C1CC1`, the inhibition entry in experiment [1] is “inactive”.

With `CC(C)C[C@H](N)C(=O)NS(=O)(=O)OC[C@H]1O[C@@H](n2cnc3c(N)ncnc32)C[C@@H]1O`, the inhibition result in experiment [1] is “inactive”.

For the compound `CN[C@@H](CC(C)C)C(=O)NS(=O)(=O)OC[C@H]1O[C@@H](n2cnc3c(N)ncnc32)[C@H](O)[C@@H]1O`, in experiment [1], the inhibition result is “inactive”.

For the compound `Nc1nc(I)nc2c1ncn2[C@@H]1O[C@H](COS(=O)(=O)NC(=O)[C@@H](O)[C@H](O)C2CC2)[C@@H](O)[C@H]1O`, the IC50 with SK-HEP1 was 5.86 µM; in the experiment on MDA-MB-231, 16.7 µM; in the experiment with MRC5, over 20 µM; in the experiment on SNU-638, 4.77 µM; in the experiment with HCT-116 it was 7.27 µM; with A549, 4.84 µM. Moreover, the inhibition entry in experiment [1] is “Active”.

Take `CO[C@H](C(=O)NS(=O)(=O)OC[C@H]1O[C@@H](n2cnc3c(N)ncnc32)C[C@@H]1O)[C@H](OC)C(C)C`: in experiment [1], the inhibition entry is “inactive”.

On to `CC(C)C[C@H](O)C(=O)NS(=O)(=O)OC[C@@H]1C[C@@H](O)[C@H](n2cnc3c(N)ncnc32)O1`, for which the inhibition entry on mTORC2 (Homo sapiens) is “Active”. In addition, in experiment [1], the inhibition entry is “inactive”.

For the compound `CC(C)C[C@H](S)C(=O)NS(=O)(=O)OC[C@H]1O[C@@H](n2cnc3c(=O)[nH]cnc32)[C@H](O)[C@@H]1O`, in experiment [1], the inhibition entry is “inactive”.

On to `CC(C)/C=C/C(=O)NS(=O)(=O)OC[C@H]1O[C@@H](n2cnc3c(N)ncnc32)[C@H](O)[C@@H]1O`, for which the inhibition result in experiment [1] is “Active”.

Regarding `CO[C@H](C(=O)NS(=O)(=O)OC[C@H]1O[C@@H](n2cnc3c(N)ncnc32)[C@H](O)[C@@H]1O)[C@H](O)C(C)C`, the inhibition result in experiment [1] is “inactive”.

With `CO[C@H](C(=O)NS(=O)(=O)OC[C@H]1O[C@@H](n2cnc3c(N)ncnc32)[C@H](O)[C@@H]1O)[C@H](OC)C(C)C`, the inhibition entry in experiment [1] was “inactive”.

Turning to `CC(C)C[C@H](O)C(=O)NS(=O)(=O)OC[C@H]1O[C@@H](n2cnc3c(N)nc(Cl)nc32)[C@H](O)[C@@H]1O`, the inhibition result in experiment [1] was “inactive”.

For `CO[C@H](C(=O)NS(=O)(=O)OC[C@H]1O[C@@H](n2cnc3c(N)nc(Cl)nc32)[C@H](O)[C@@H]1O)[C@H](O)C(C)C`, the inhibition entry in experiment [1] is “inactive”.

Take `CC(C)[C@@H](O)[C@H](O)C(=O)NS(=O)(=O)OC[C@H]1O[C@@H](n2cnc3c(N)ncnc32)[C@@H]2OC(=O)N[C@@H]21`: the inhibition result in experiment [1] was “inactive”.

Regarding `CC(C)C[C@@H](O)C(=O)NS(=O)(=O)OC[C@H]1O[C@@H](n2cnc3c(=O)[nH]cnc32)[C@H](O)[C@@H]1O`, the inhibition result in experiment [1] is “inactive”.

In the case of `CC(C)C[C@H](N)CO`, the inhibition entry in experiment [1] was “Active”.

`CO[C@H](C(=O)NS(=O)(=O)OC[C@H]1O[C@@H](n2cnc3c(N)ncnc32)C[C@@H]1O)[C@H](O)C(C)C`: in experiment [1], the inhibition entry is “inactive”.

With `CC(C)C[C@H](O)C(=O)NS(=O)(=O)OC[C@H]1O[C@@H](n2cnc3c(N)ncnc32)C[C@@H]1O`, the inhibition result at mTORC2 (Homo sapiens) is “Active”. Besides, the inhibition result in experiment [1] is “inactive”.

For `CC(C)C[C@H](S)C(=O)NS(=O)(=O)OC[C@H]1O[C@@H](n2cnc3c(N)ncnc32)[C@H](O)[C@@H]1O`, in experiment [1], the inhibition entry is “Active”.

Take `CC(C)C[C@H](Cl)C(=O)NS(=O)(=O)OC[C@H]1O[C@@H](n2cnc3c(N)ncnc32)[C@H](O)[C@@H]1O`: the inhibition result in experiment [1] was “inactive”.
